Source: PubChem BioAssay (several laboratories)
T cell HTS: T cell immune modulation candidate; 2C CD8+ T cell-vesicle binding, flow cytometry; active compounds read low; AID 2052; 330,000 compounds, 0.068% hits; response (vesicle binding), % at 7 µM;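 active means response, share of CD8 T cells binding vesicles, and their 90th percentile fluorescence all below set limits, cut at about 80% in these data, passing the limit was not always enough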;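 further: values below 100% mean blocked vesicle binding to the CD8+ T cells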
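Assay system: 2C TCR transgenic mouse naive CD8+ T cells, MACS-purified | Read-out: CD8+ gate FL2 mean fluorescence as % of same-row positive control | Signal: High-throughput flow cytometry with anti-B7-1 and anti-CD8 staining | Timing: Binding step 1.5 h, 37 °C, antibody labelling 20 min, ice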
ALR inh: blocks human ALR sulfhydryl oxidase activity. P55789. purified ALR, DTT oxidation, H2O2 HRP-luminol luminescence. inhibition, % (concentration not given with the values). 290,000 compounds, 3.8% hits. AID 485317;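 active means mean replicate inhibition above about 79%, with every replicate also reaching it, limit read from the data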
Target sequence (P55789 whole entry, looked up): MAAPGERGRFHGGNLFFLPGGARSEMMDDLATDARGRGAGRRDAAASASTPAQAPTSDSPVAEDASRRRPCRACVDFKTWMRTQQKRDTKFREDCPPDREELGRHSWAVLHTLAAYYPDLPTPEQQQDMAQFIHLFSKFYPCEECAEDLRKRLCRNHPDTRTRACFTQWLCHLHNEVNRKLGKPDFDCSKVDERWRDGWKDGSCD
Glyco luc inh: N-linked glycosylation inhibition; D54 ERlucT glycosylation luciferase reporter, 24 h; percent of 100 nM tunicamycin response; reporter increase, % at 12.5 µM; 360,000 compounds, 0.23% hits; AID 588692;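 active means mean luciferase reporter signal, scaled so untreated is 0 and the glycosylation-blocking control 100, at or above a set limit in every replicate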;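 further: luciferase carries N-glycosylation sites so blocking glycosylation raises the light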
Numbers stand for hits; – = inactive; · = no result shown. Many of the other results were omitted from the sample, so hits are more common in it than they were.

SMILES | T cell HTS | ALR inh | Glyco luc inh
CCOC(=O)c1cc2sc(C)cc2n1C(C)C(=O)OCC (configuration not stated) | – | – | –
CCOc1ccc(NC(=O)CSc2nnc(C3CC3)n2N)cc1 | – | 98 | –
CCN(CC)c1ccc(C2C(C(=O)OCCOC(C)C)=C(C)NC3=C2C(=O)CCC3)cc1 (configuration not stated) | – | 99 | –
O=C(NC1CCCCC1)C1CC(=O)N(Cc2ccccc2)C1 (configuration not stated) | – | – | –
Cc1cc(C(C)(C)C)cc(CN2CCN(S(=O)(=O)c3cccs3)CC2)c1O | · | · | –
Cc1cc(C)nc(NS(=O)(=O)c2ccc(NC(=O)c3ccccc3C)cc2)n1 | – | – | –
CC(Sc1nnc(NC2CCCCC2)s1)C(=O)N1CCOCC1 (configuration not stated) | – | – | –
Nc1cc(=O)nc(SCC(=O)Nc2ccccc2Cl)n1-c1ccccc1 | – | 99 | –
COc1ccc(N(C(=O)c2snc(C(N)=O)c2N)C(C(=O)NC2CCCCC2)c2ccc(C)o2)cc1 (configuration not stated) | – | – | –
N#CCC(=O)Nc1ccc(C(=O)OCC(=O)NC(=O)Cc2ccccc2)cc1 | – | 99 | –
Cc1cc(NC(=O)CSc2nc(CCC3CCCC3)nc3ccccc23)no1 | – | 97 | –
CN(C)c1ccc(NS(=O)(=O)c2cc(Cl)ccc2Cl)cc1 | – | 99 | –
Cc1cnc(CNC(=O)c2ccc3oc(C(C)C)nc3c2)[nH]1 | – | – | –
CCOC(=O)C1(Cc2ccccc2)CCCN(C(=O)c2ccc(-n3ccnc3)cc2)C1 (configuration not stated) | – | – | –
COc1ccc(-n2nc3c(c2NC(=O)c2ccc4c(c2)OCO4)CS(=O)(=O)C3)cc1 | – | – | –
Cc1oc(-c2ccc(Cl)cc2)nc1CN1CCC(C(=O)NCc2cccnc2)CC1 | – | – | –
O=C(CCn1c(=O)oc2ccc(Cl)cc21)N1CCN(Cc2ccccc2)CC1 | – | – | –
Cc1cccc2cc(/C=C/C(=O)c3ccco3)c(Cl)nc12 | – | – | 31
CC(=O)C1=C(O)C(=O)N(Cc2ccccc2)C1c1ccc(Cl)cc1 (configuration not stated) | – | – | –
CC1(C)OC(=O)C(=NNc2ccccc2)C(=O)O1 | – | – | –
CCOC(=O)Cc1nc2ccccc2n(CC#N)c1=O | – | – | –
CCOc1ccc(NC(=S)N(C)C)cc1 | – | – | –
CC1CCCCC1NC(=O)CSc1ncnc2sccc12 (configuration not stated) | · | · | –
Cc1ccc(C(=O)Nc2ccc(O)cc2C(=O)O)cc1 | – | – | –
O=[N+]([O-])c1ccc(C(O)CSC(=S)N2CCCCC2)cc1 (configuration not stated) | – | – | –
SMILES | T cell HTS | ALR inh | Glyco luc inh
CN(C)c1ccc(/C=C(/NC(=O)c2ccccc2Cl)C(=O)NCCN2CCOCC2)cc1 | – | 88 | –
Cc1cc(OCc2n[nH]c(=S)n2-c2ccccc2)ccc1Cl | – | · | –
Cc1ccc(S(=O)(=O)N2CCCOC2CNC(=O)C(=O)NCc2ccccn2)cc1 (configuration not stated) | – | – | ·
c1csc(CNc2nc3ccccc3n2CCN2CCOCC2)c1 | – | – | –
CSCCC(NC(=O)/C(=C\c1ccc(Cl)cc1)NC(=O)c1ccccc1)C(=O)O (configuration not stated) | – | – | –
COCCNC(=O)C1CCCN(C(=O)c2cccnc2Oc2ccccc2)CC1 (configuration not stated) | · | · | –
O=C(Nc1ccccc1C(=O)N/N=C/c1ccc(F)cc1)c1ccccc1Br | · | · | –
Cc1ccc(C)c(-n2c(-c3csc(C)c3C)n[nH]c2=S)c1 | – | 89 | –
CC(C)c1ccc(S(=O)(=O)NC2CCS(=O)(=O)C2)cc1 (configuration not stated) | – | – | –
O=C(Cn1cc(COc2c(F)c(F)cc(F)c2F)nn1)c1ccc(O)cc1 | · | · | –
N#C/C(=C\c1ccncc1)c1nc2ccccc2[nH]1 | · | · | –
CCCN1CCc2c(sc(NC(=O)CCS(=O)(=O)c3ccccc3)c2C(=O)OC)C1 | – | – | –
COc1ccc(-c2nc(CSCC(=O)NCc3ccco3)c(C)o2)cc1 | – | 99 | –
CC1CC(C)CN(c2ccc([N+](=O)[O-])cc2-c2nn[nH]n2)C1 (configuration not stated) | – | – | –
O=C(/C=C/c1ccc(O)cc1)c1ccccc1 | – | 99 | –
COc1cc(CNc2ccc(N3CCCCC3)cc2)ccc1OCC(=O)NC(C)(C)C | – | 99 | –
CC(C)c1ccc(NC(=O)C2CCCN(S(=O)(=O)c3cnc[nH]3)C2)cc1 (configuration not stated) | – | 91 | –
COc1cccc(NC(=O)C2(C)CCN2Cc2cccc(OC)c2F)c1 (configuration not stated) | · | · | –
Cc1noc(C)c1NC(=O)N(C)C[C@H]1Oc2ccc(NC(=O)CCC(F)(F)F)cc2C(=O)N([C@H](C)CO)C[C@@H]1C | – | – | –
CSc1ccc(N/N=C(/C#N)S(=O)(=O)C(C)(C)C)cc1 | – | – | –
Cc1csc(NC(=O)CSc2nncc(=O)n2N)n1 | – | 98 | –
Cc1oc(C(C)(C)C)cc1C(N)=O | – | – | –
Cc1oc(=O)c(NC(=O)c2cccc(Cl)c2)cc1C(=O)c1ccccc1 | – | 97 | –
Brc1ccc(-c2nc3c4ccccc4ccn3c2Cc2ccccc2)cc1 | · | · | –
O=C(CC1CCCC1)N1CCCC(Nc2cccc(F)c2)C1 (configuration not stated) | – | 92.2 | –
Oc1ccccc1N1CCN(CC(O)COCc2ccccc2Cl)CC1 (configuration not stated) | – | 99 | –
